# pIC50: −log10 of the molar value.
# Assays:
# Bacillus subtilis = experiment: Antimicrobial activity against Bacillus subtilis DSM 347 after 22 hrs by resazurin dye based spectrophotometry; format: functional; settings: DSM 347, 22 h
# Procedure, shortened: (§1)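 2-fold broth microdilution in Mueller–Hinton medium; peptide stocks 1024 μg/mL in 50% ethanol. Exponential-phase cultures diluted to OD550 0.2, then 1:100 (B. subtilis) or 1:1000 (E. coli), giving 5 × 10^5 CFU/mL per well. Incubated 22 h, 37 °C, static; then resazurin (0.2 mg/mL solution) added for 2 h at 37 °C, read visually and spectrophotometrically. Tested in both photoforms.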
# HeLa = experiment: Cytotoxicity against human HeLa cells assessed as reduction in cell viability after 24 hrs by MTT assay; format: functional, cell-based
# Procedure, shortened: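 HeLa cells seeded at about 5 × 10^4 cells/mL in DMEM with 10% FBS, 2 mM glutamine, gentamicin; 24 h adaptation (37 °C, 5% CO2), then 24 h peptide exposure. MTT 4 h, formazan in DMSO read at 570 nm. 2-fold series 256–0.5 (open) or 512–1 μg/mL (closed), four repetitions; IC50 extrapolated from killing curves. Closed form handled in dim light.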
# [1] = Therapeutic index, ratio of HC50 for human RBC to MIC for Escherichia coli DSM 1103; format: toxicity; settings: human red blood cells versus Escherichia coli DSM 1103
# Procedure, shortened: (§2)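 Ratio of HC50 (RBC) to HeLa IC50 or to MIC against B. subtilis or E. coli; values measured in mg/mL and recalculated to μM, 2-fold dilution without curve fitting, accuracy within a factor of 2.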
# Escherichia coli = experiment: Antimicrobial activity against Escherichia coli DSM 1103 after 22 hrs by resazurin dye based spectrophotometry; format: functional; settings: DSM 1103, 22 h; procedure, shortened: as §1
# [2] = Hemolytic activity against human RBC assessed as hemolysis after 30 mins by colorimetric method; format: ADME, cell-based, Erythrocyte; settings: human red blood cells (erythrocytes)
# Procedure, shortened: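 Human erythrocytes washed twice in isotonic 172 mM Tris-HCl, pH 7.6; peptides dissolved in DMSO, diluted in buffer, two independent 10-step 2-fold series from 256 or 192 μg/mL. HC50 extrapolated as 50% hemolysis concentration.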
# [3] = Selective ratio of HC50 for human RBC to IC50 for human HeLa cells; format: toxicity; settings: human red blood cells versus HeLa cells; procedure, shortened: as §2
# [4] = Therapeutic index, ratio of HC50 for human RBC to MIC for Bacillus subtilis DSM 347; format: toxicity; settings: human red blood cells versus Bacillus subtilis DSM 347; procedure, shortened: as §2
Structure (SMILES),MIC (Bacillus subtilis),MIC (Escherichia coli),pIC50 (HeLa),selectivity ratio [1],HC50 at 0.5 h [2],selectivity ratio [3],selectivity ratio [4]
Cc1sc2cc1C1=C(CCC1)c1cc(sc1C)C(=O)[C@H]1CCCN1C(=O)[C@H](C)NC(=O)[C@H](CCCN)NC(=O)[C@H](C(C)C)NC(=O)[C@@H]1CCCN1C(=O)[C@@H](Cc1ccccc1)NC(=O)[C@H](CC(C)C)NC(=O)[C@H](CCCN)NC(=O)[C@H](C)NC2=O,7 µM,106 µM,4.40,0.8,87 µM,2.2,12.4
Cc1sc2cc1C1=C(CCC1)c1cc(sc1C)C(=O)[C@H]1CCCN1C(=O)[C@H](CC(C)C)NC(=O)[C@H](CCCN)NC(=O)[C@H](C(C)C)NC(=O)[C@@H]1CCCN1C(=O)[C@@H](Cc1ccccc1)NC(=O)[C@H](CC(C)C)NC(=O)[C@H](CCCN)NC(=O)[C@H](CCCN)NC2=O,2 µM,25 µM,5.22,0.5,12 µM,2,6
CC(C)C[C@@H]1NC(=O)[C@H](CCCN)NC(=O)[C@H](C)NC(=O)C2=CC3=C4CCCC4=C4C=C(S[C@]4(C)[C@@]3(C)S2)C(=O)[C@H]2CCCN2C(=O)[C@H](C)NC(=O)[C@H](CCCN)NC(=O)[C@H](C(C)C)NC(=O)[C@@H]2CCCN2C(=O)[C@@H](Cc2ccccc2)NC1=O,40 µM,212 µM,3.97,0.8,175 µM,1.7,4.4
Cc1sc2cc1C1=C(CCC1)c1cc(sc1C)C(=O)[C@H]1CCCN1C(=O)[C@H](CC(C)C)NC(=O)[C@H](CCCCN)NC(=O)[C@H](C(C)C)NC(=O)[C@H](CCCCN)N(C)C(=O)[C@@H](Cc1ccccc1)NC(=O)[C@H](CC(C)C)NC(=O)[C@H](CCCCN)NC(=O)[C@H](C(C)C)NC2=O,3 µM,47 µM,5.52,0.1,4 µM,1.3,1.3
Cc1sc2cc1C1=C(CCC1)c1cc(sc1C)C(=O)[C@H]1CCCN1C(=O)[C@H](C(C)C)NC(=O)[C@H](CCCCN)NC(=O)[C@H](C(C)C)NC(=O)[C@H](CC(C)C)NC(=O)[C@@H](CCCCN)NC(=O)[C@@H]1CCCN1C(=O)[C@@H](Cc1ccccc1)NC(=O)[C@H](C(C)C)NC(=O)[C@H](CCCCN)NC(=O)[C@H](CC(C)C)NC(=O)[C@H](CCCCN)NC(=O)[C@H](C(C)C)NC2=O,1 µM,9 µM,5.52,0.1,1 µM,0.3,1
Cc1sc2cc1C1=C(CCC1)c1cc(sc1C)C(=O)[C@H]1CCCN1C(=O)[C@H](CC(C)C)NC(=O)[C@H](CCCCN)NC(=O)[C@H](C(C)C)NC(=O)[C@H](CCCCN)NC(=O)[C@H](CC(C)C)NC(=O)[C@H](CCCCN)N(C)C(=O)[C@@H](Cc1ccccc1)NC(=O)[C@H](C(C)C)NC(=O)[C@H](CCCCN)NC(=O)[C@H](CC(C)C)NC(=O)[C@H](CCCCN)NC(=O)[C@H](C(C)C)NC2=O,4 µM,18 µM,5.70,0.1,< 1 µM,0.5,0.3
CC(C)C[C@@H]1NC(=O)[C@H](CCCCN)NC(=O)[C@H](C(C)C)NC(=O)C2=CC3=C4CCCC4=C4C=C(S[C@]4(C)[C@@]3(C)S2)C(=O)[C@H]2CCCN2C(=O)[C@H](CC(C)C)NC(=O)[C@H](CCCCN)NC(=O)[C@H](C(C)C)NC(=O)[C@H](CCCCN)N(C)C(=O)[C@@H](Cc2ccccc2)NC1=O,3 µM,95 µM,4.62,0.2,22 µM,0.9,7.3
CC(C)C[C@@H]1NC(=O)[C@H](CCCN)NC(=O)[C@H](C(C)C)NC(=O)C2=CC3=C4CCCC4=C4C=C(S[C@]4(C)[C@@]3(C)S2)C(=O)[C@H]2CCCN2C(=O)[C@H](C)NC(=O)[C@H](CCCN)NC(=O)[C@H](C(C)C)NC(=O)[C@@H]2CCCN2C(=O)[C@@H](Cc2ccccc2)NC1=O,13 µM,207 µM,4.41,0.2,45 µM,1.2,3.5

# Now from value to molecule, other results behind:
MIC (Bacillus subtilis),MIC (Escherichia coli),Structure (SMILES),pIC50 (HeLa),selectivity ratio [1],HC50 at 0.5 h [2],selectivity ratio [3],selectivity ratio [4]
2 µM,73 µM,CC(C)C[C@@H]1NC(=O)[C@H](CCCCN)NC(=O)[C@H](C(C)C)NC(=O)C2=CC3=C4CCCC4=C4C=C(S[C@]4(C)[C@@]3(C)S2)C(=O)[C@H]2CCCN2C(=O)[C@H](C(C)C)NC(=O)[C@H](CCCCN)NC(=O)[C@H](C(C)C)NC(=O)[C@H](CC(C)C)NC(=O)[C@@H](CCCCN)NC(=O)[C@@H]2CCCN2C(=O)[C@@H](Cc2ccccc2)NC(=O)[C@H](C(C)C)NC(=O)[C@H](CCCCN)NC1=O,4.74,0.2,14 µM,0.8,7
21 µM,164 µM,CC(C)C[C@@H]1NC(=O)[C@H](CCCCN)NC(=O)[C@H](C(C)C)NC(=O)[C@@H]2CCCN2C(=O)[C@@H](Cc2ccccc2)NC(=O)[C@H](CC(C)C)NC(=O)[C@H](CCCCN)NC(=O)[C@H](C(C)C)NC(=O)[C@H](CCCCN)NC(=O)C2=CC3=C4CCCC4=C4C=C(S[C@]4(C)[C@@]3(C)S2)C(=O)[C@H]2CCCN2C(=O)[C@H](CCCCN)NC1=O,4.09,0.4,65 µM,0.8,3.1
3 µM,12 µM,CC(C)C[C@@H]1NC(=O)[C@H](CCCN)NC(=O)[C@H](CCCN)NC(=O)C2=CC3=C4CCCC4=C4C=C(S[C@]4(C)[C@@]3(C)S2)C(=O)[C@H]2CCCN2C(=O)[C@H](CC(C)C)NC(=O)[C@H](CCCN)NC(=O)[C@H](C(C)C)NC(=O)[C@@H]2CCCN2C(=O)[C@@H](Cc2ccccc2)NC1=O,4.92,1.4,17 µM,1.4,5.7
10 µM,164 µM,CC(C)C[C@@H]1NC(=O)C2=CC3=C4CCCC4=C4C=C(S[C@]4(C)[C@@]3(C)S2)C(=O)[C@H]2CCCN2C(=O)[C@H](C(C)C)NC(=O)[C@H](CCCCN)NC(=O)[C@H](CC(C)C)NC(=O)[C@H](CCCCN)NC(=O)[C@@H]2CCCN2C(=O)[C@@H](Cc2ccccc2)NC(=O)[C@H](CCCCN)NC(=O)[C@H](C(C)C)NC(=O)[C@H](CCCCN)NC1=O,4.09,0.5,82 µM,1,8.2
1 µM,21 µM,Cc1sc2cc1C1=C(CCC1)c1cc(sc1C)C(=O)[C@H]1CCCN1C(=O)[C@H](CCCCN)NC(=O)[C@H](CC(C)C)NC(=O)[C@H](CCCCN)NC(=O)[C@H](C(C)C)NC(=O)[C@@H]1CCCN1C(=O)[C@@H](Cc1ccccc1)NC(=O)[C@H](CC(C)C)NC(=O)[C@H](CCCCN)NC(=O)[C@H](C(C)C)NC(=O)[C@H](CCCCN)NC2=O,4.39,0.2,4 µM,0.1,4
2 µM,41 µM,Cc1sc2cc1C1=C(CCC1)c1cc(sc1C)C(=O)[C@H]1CCCN1C(=O)[C@H](C(C)C)NC(=O)[C@H](CCCCN)NC(=O)[C@H](CC(C)C)NC(=O)[C@H](CCCCN)NC(=O)[C@@H]1CCCN1C(=O)[C@@H](Cc1ccccc1)NC(=O)[C@H](CCCCN)NC(=O)[C@H](C(C)C)NC(=O)[C@H](CCCCN)NC(=O)[C@H](CC(C)C)NC2=O,4.39,2,82 µM,2,41
1 µM,36 µM,CC(C)C[C@@H]1NC(=O)[C@H](CCCCN)NC(=O)[C@H](C(C)C)NC(=O)C2=CC3=C4CCCC4=C4C=C(S[C@]4(C)[C@@]3(C)S2)C(=O)[C@H]2CCCN2C(=O)[C@H](CC(C)C)NC(=O)[C@H](CCCCN)NC(=O)[C@H](C(C)C)NC(=O)[C@H](CCCCN)NC(=O)[C@H](CC(C)C)NC(=O)[C@@H]2CCCN2C(=O)[C@@H](Cc2ccccc2)NC(=O)[C@H](C(C)C)NC(=O)[C@H](CCCCN)NC1=O,4.55,1,37 µM,1.3,37
1 µM,9 µM,CC(C)C[C@@H]1NC(=O)[C@H](CCCCN)NC(=O)[C@H](C(C)C)NC(=O)C2=CC3=C4CCCC4=C4C=C(S[C@]4(C)[C@@]3(C)S2)C(=O)[C@H]2CCCN2C(=O)[C@H](CC(C)C)NC(=O)[C@H](CCCCN)NC(=O)[C@H](C(C)C)NC(=O)[C@H](CCCCN)NC(=O)[C@H](CC(C)C)NC(=O)[C@H](CCCCN)N(C)C(=O)[C@@H](Cc2ccccc2)NC(=O)[C@H](C(C)C)NC(=O)[C@H](CCCCN)NC1=O,4.74,1,9 µM,0.5,9
